Compound activity as filed in PubChem BioAssay.
Hits are enriched below; roughly 2.6% of the tested compounds scored in any of these assays.
VLA-4 inh – inhibition in a human VLA-4 binding assay | inhibition, % (about 7 µM as worked out from the volumes in the protocol) | P13612 | VLA-4 expressing cells, ligand binding flow cytometry | AID 2557 | hit rate 0.2% among 330,000; in the data active = inhibition above about 50%
Platelet DG rel – modulates dense granule release in human platelets; human platelet-rich plasma, SFLLRN dense granule ATP release, luminescence; inhibition, %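 (compounds screened at 7.5 µM in platelet-rich plasma)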; hit rate 0.22% among 300,000; AID 1663;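 active = mean replicate score, as percent of positive control, at or above 50; inconclusive = mean below 50 but at least one replicate at or above 50; inactive = mean and every replicate below 50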
Rce1 inhib – yeast Ras-converting enzyme inhibition | hit rate 0.27% among 290,000 | calls only | yeast membranes, quenched prenylated peptide cleavage fluorescence | AID 2563;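 active = fall in fluorescence gain of 50% or more versus controls, with final raw signal at or below 3038400; inconclusive = same 50% fall but final raw signal above 3038400; inactive = fall in fluorescence gain under 50%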;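 note: plate controls were neutral control wells for no effect and wells lacking membranes for full effect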
Target sequence (Q03530 whole entry, looked up): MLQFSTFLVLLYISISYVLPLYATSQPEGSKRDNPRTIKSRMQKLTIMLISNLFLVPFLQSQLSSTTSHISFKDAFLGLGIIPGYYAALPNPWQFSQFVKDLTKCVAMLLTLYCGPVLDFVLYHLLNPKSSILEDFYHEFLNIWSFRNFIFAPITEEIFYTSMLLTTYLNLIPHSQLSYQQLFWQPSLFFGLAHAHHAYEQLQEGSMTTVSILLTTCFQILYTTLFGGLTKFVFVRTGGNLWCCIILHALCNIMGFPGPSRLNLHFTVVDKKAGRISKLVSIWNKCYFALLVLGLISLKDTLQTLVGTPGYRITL
TAAR1 agonist – agonists of human TAAR1; Q96RJ0; CHO RD-HGA16 TAAR1, Fluo-8 calcium fluorescence; vehicle wells 0%, saturating PEA agonist 100%; activation, % at 3 µM; hit rate 0.99% among 360,000; AID 624467;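 active = activation above the mean activation of all test compounds in the run plus 3 SD, cut at about 38% in these data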
Target sequence (Q96RJ0 whole entry, looked up): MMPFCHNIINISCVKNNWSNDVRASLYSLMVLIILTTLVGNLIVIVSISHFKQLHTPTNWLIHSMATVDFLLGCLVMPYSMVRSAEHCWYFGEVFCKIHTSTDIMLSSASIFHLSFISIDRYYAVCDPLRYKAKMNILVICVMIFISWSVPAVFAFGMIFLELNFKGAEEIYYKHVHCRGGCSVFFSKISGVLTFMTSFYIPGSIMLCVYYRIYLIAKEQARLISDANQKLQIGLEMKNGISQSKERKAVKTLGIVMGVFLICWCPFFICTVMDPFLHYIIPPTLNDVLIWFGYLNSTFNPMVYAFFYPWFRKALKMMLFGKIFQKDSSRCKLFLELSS
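Test system: RD-HGA16 (CHO) cells co-expressing Gα16 and hTAAR1; dosing: one-point dosing at 3 µM (nominal); timing: 17-24 h seeding, 75 min 37 °C dye, 30 min RT; signal: kinetic Fluo-8 calcium fluorescence; read-out basis: % activation relative to PEA EC100 response; controls: DMSO and PEA EC100; replicates: n 1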
TAAR1 antagonist – human TAAR1 antagonism | Q96RJ0 | hit rate 1.5% among 360,000 | inhibition, % at 3 µM | CHO RD-HGA16 TAAR1, Fluo-8 calcium fluorescence, antagonist | AID 624466;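 active = inhibition above a per-plate cutoff, the mean inhibition of test compounds on that plate plus 3 SD, cut at about 49% in these data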;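 note: 0% = DMSO plus EC80 beta-PEA response and 100% = DMSO alone without agonist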
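Test system – hTAAR1-expressing CHO RD-HGA16 cells, Gα16-coupled · Also added – β-PEA at EC80 concentration, post-compound challenge · Compound – 3 µM, single point · Incubation – dye loading 75 min at 37 °C, then 30 min room temperature · Measured by – Fluo-8 intracellular calcium dye fluorescence, real-time kinetic reads · Benchmarks – vehicle and agonist controls · Replicates – singlicate, one well per test compound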
VLA-4 allo CP – human VLA-4 allosteric modulation in cherry picked compounds; shares compounds with VLA-4 inh; U937 cells, HUTS-21 LIBS mAb binding, flow cytometry; LDV ligand present at threefold Kd; inhibition, % at 6.7 µM; hit rate 2% among 1,300; AID 2813; in the data active = inhibition above about 40%;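 note: 0% = ligand without compound and 100% = no ligand background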
* marks the source's active call; other numbers are inactive results; i = inactive; ? = inconclusive; . = no result given.

SMILES	VLA-4 inh	Platelet DG rel	Rce1 inhib	TAAR1 agonist	TAAR1 antagonist	VLA-4 allo CP
COc1cc(Cl)cc(/C=C/c2ccc3ccccc3n2)c1OC(C)=O	41	7	i	1	33	-19
Cc1ccc(-n2nc(C(=O)N3CCOCC3)cc2-c2ccc(Cl)cc2)cc1	-10	-5	i	3	-4	.
CCOc1ccc(NC(=O)Cn2c(=O)oc3cc(Cl)ccc32)cc1	0	2	i	0	0	5
Cc1c(CNCCCc2ccccc2)c(C(=O)O)c(C)n1Cc1ccccc1	-2	-5	i	11	-5	.
Nc1c(C(=O)NCc2ccccc2)nnn1Cc1ccccc1	0	-4	i	6	-18	.
CC(C)(C)[C@H]1C=C(C(=O)Nc2ccccc2)O[C@@H](OCCCCO)C1	21	-4	i	0	13	7
Cc1ccc2cc(C#N)c(N3CCN(C)CC3)nc2c1	1	-1	i	18	1	.
Cc1nn(-c2ccccc2)c(C)c1NC(=O)COC(=O)CCc1ccccc1	7	1	i	6	12	.
O=C1CC(c2ccco2)CC(O)=C1C=NCC1CCNCC1 (centres undefined)	92*	-13	i	-3	-5	1
O=C(c1ccc2c(c1)OCO2)N1CCN(S(=O)(=O)c2ccc(Cl)cc2)CC1	-3	-4	i	3	-5	.
COc1ccc(-c2nc(CC(=O)O)cs2)cc1	6	1	i	2	-11	.
COc1cccc(C(=O)N2CCC[C@@H]2C(=O)N2CCC[C@@H]2C(=O)NCc2ccccc2Cl)c1	.	.	.	11	5	.
O=C(Nc1ccc(NC(=O)c2cccs2)c(Cl)c1)c1cccs1	5	12	i	7	17	.
COc1cccc2cc(C(=O)c3ccc([N+](=O)[O-])cc3)oc12	4	-1	i	-1	-6	.
COc1ccc(NS(=O)(=O)c2ccc(Cl)c(N)c2)cc1Br	4	-3	i	3	-3	-4
Cc1nc(NC(=O)C(C)(C)C)sc1-c1nc(N)sc1-n1cc(-c2ccccc2)nn1	.	.	.	-1	-12	.
CC1(c2ccccc2)NC(=O)N(CC(=O)Nc2ccccc2N2CCCCC2)C1=O (centres undefined)	-6	.	i	24	30	.
O=C(Nc1ccccc1C(=O)NCc1ccccc1)c1ccccc1Br	7	14	i	5	35	.
CSc1nc(N)nc2c1ncn2CC(=O)N[C@H](C)c1cccc2ccccc12	54*	.	.	8	-5	3
COc1cc(/C=C/C(=O)OCC(=O)Nc2c(C)n(C)n(-c3ccccc3)c2=O)ccc1OCC#N	61*	-16	i	8	-2	0
COc1cccc(NC(=O)C2CCN(C(=O)[C@@H]3Cc4ccccc4CN3)CC2)c1	-18	0	i	1	8	.
CC(=O)Nc1ccc(NC(=O)c2cc(S(=O)(=O)N3CCCCC3)ccc2N2CCOCC2)cc1	.	.	.	15	-16	2
CS(=O)(=O)c1ccc(Cl)c(NC(=O)CCl)c1	-1	-2	i	-1	-11	.
OC(COCc1ccccc1)Cn1cnc2ccccc21 (centres undefined)	8	-5	i	8	9	.
c1ccc2[nH]c(NCCCN3CCOCC3)nc2c1	62*	1	i	6	6	8
SMILES	VLA-4 inh	Platelet DG rel	Rce1 inhib	TAAR1 agonist	TAAR1 antagonist	VLA-4 allo CP
Cc1ccc(C2(C)NC(=O)N(CC(=O)c3ccc4c(c3)OCCO4)C2=O)cc1 (centres undefined)	-9	.	.	20	4	.
Nc1nc(O)c(Sc2ccccc2[N+](=O)[O-])c(=O)[nH]1	-2	3	i	4	-19	.
O=C1Cc2cc(S(=O)(=O)N3CCNCC3)ccc2N1	-7	.	.	1	-5	6
COCCNC(=O)/C(C#N)=C/c1ccc(C(=O)O)cc1	2	-2	i	2	6	7
COc1cc(/C=C/C(=O)O)cc(OC)c1O	60*	-1	i	1	-3	-9
COc1ccc(CCNC(=O)C2CCCN2C(=O)Nc2cccc(OC)c2)cc1 (centres undefined)	1	12	i	5	-6	.
CC(C)=N/N=C(/c1ccc([N+](=O)[O-])cc1)C12CN3CN(CN(C3)C1)C2	41	0	i	2	-5	-7
O=C(NCCc1cccc(Cl)c1)c1ccc(OC2CCN(Cc3ccccn3)CC2)cc1	.	-5	i	9	-6	.
Nc1ncnc2c1nc(Br)n2[C@@H]1O[C@@H]2COP(=O)(O)O[C@H]2[C@H]1O	54*	-4	i	3	-23	4
CCOC(=O)N1CCC2(CC1)CC(=O)c1cc(O)ccc1O2	109*	-2	i	3	-11	10
CCOc1ccccc1NC(=O)NCc1ccccc1	50*	10	i	5	-3	-6
C=C1C(O)[C@@H]2O[C@]3(CC[C@H](/C=C/C(C)[C@@H]4CC(C)=CC5(O[C@H](C[C@@](C)(O)CO)CCC5O)O4)O3)CC[C@H]2O[C@@H]1C(O)CC(C)[C@H]1OC2(CCCCO2)CCC1C (some centres undefined)	54*	.	.	.	.	52*
CCC(=O)Nc1ccc2ccccc2c1	45	-3	i	5	-13	4
CCn1nnnc1SCC(=O)Nc1sc(C)c(C)c1C#N	94*	-11	i	9	8	-1
O=[N+]([O-])c1ccc(N2CCN(C(=S)Nc3ccccc3)CC2)cc1	12	-1	i	3	-6	.
Cc1ccc(NC(=O)c2ccc3nc(N4CCOCC4)sc3c2)c(Cl)c1	41	-2	i	3	-9	7
Cc1oncc1C(=O)NC1CCCCC1	28	5	i	8	26	.
CCn1c(O)c(/C=C2\C=Nc3ccccc32)sc1=O	44	7	i	2	21	-11
CCSc1nnc2c(n1)OC1(CCCC1)Nc1ccccc1-2	55*	-32	i	-3	-17	0
Cc1ccc(CN(C)C(=O)c2ccccc2NC(=O)c2ccccc2)o1	-5	.	.	0	-19	.
CCC1Sc2ccc(S(=O)(=O)CCC(=O)Nc3ccc(NC(C)=O)cc3)cc2NC1=O (centres undefined)	7	-1	i	0	-4	.
CO/N=C/CC(=O)c1ccc([N+](=O)[O-])c(CS(=O)(=O)c2ccc(Cl)cc2)c1	42	2	i	-1	-11	-18
CC(C)(C)C(=O)Nc1ccccc1N1CCN(C(=O)c2ccc(Cl)cc2)CC1	-6	7	i	2	-28	.
CCCOc1ncnc2c1[nH]c1ccc(OC)cc12	4	4	.	7	12	6
